# Test results taken from ChEMBL document CHEMBL4433203, “Design, synthesis, and evaluation of isoflavone analogs as multifunctional agents for the treatment of Alzheimer's disease” (Eur J Med Chem, 2019).
# Activity calls are given as the source filed them. The rule behind the calls is not given here.
# Columns and labels:
# [1] = Antioxidant activity assessed as AAPH radical scavenging activity preincubated for 15 mins with fluorescein before AAPH addition and recorded every 2 mins for 160 mins by ORAC-FL assay; type: functional
# Procedure, shortened: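 ORAC-FL assay in 75 mM PBS, pH 7.4. Compound was preincubated with fluorescein (20 nM final) for 15 min at 37 °C, then AAPH (18 mM final) was added. Fluorescence (ex 460/em 520 nm) was read every 2 min for 160 min. Net area under the decay curve, blank-normalized, is expressed as µM Trolox equivalents per µM compound. Duplicates, ≥3 independent assays.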
# [2] = target: T1, Histamine H3 receptor (Homo sapiens, UniProt Q9Y5N1); assay: Inhibition of human H3R expressed in methylhistamine-induced human H3-bla U2OS cells at 10 uM incubated for 30 mins by beta-lactamase complementation technology relative to control; type: cell-based
# [3] = Cytotoxicity in human SH-SY5Y cells assessed as reduction in cell viability after 72 hrs incubation by MTT assay
# [4] = test system: SH-SY5Y; assay: Neuroprotective activity against copper-induced cytotoxicity in human SH-SY5Y cells expressing APP Swedish mutant assessed as increase in cell viability at 10 uM pre-incubated for 2 hrs followed by copper addition and measured after 24 hrs by MTT assay; type: functional, cell-based
# [5] = test system: BV-2; assay: Antiinflammatory activity in mouse BV2 cells assessed as reduction in LPS-induced IL-6 production at 10 uM pretreated for 1 hr followed by LPS challenge and measured after 24 hrs by ELISA assay; type: functional, cell-based
# [6] = test system: BV-2; assay: Antiinflammatory activity in mouse BV2 cells assessed as reduction in LPS-induced TNF-alpha production at 10 uM pretreated for 1 hr followed by LPS challenge and measured after 24 hrs by ELISA assay; type: functional, cell-based
# [7] = target: T1, Histamine H3 receptor; assay: Inhibition of human H3R expressed in methylhistamine-induced human H3-bla U2OS cells incubated for 30 mins by beta-lactamase complementation technology; type: cell-based
# Procedure, shortened: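 H3-bla U2OS cells co-express human H3R-Gal4-VP16 (TEV site) and β-arrestin/TEV protease with a UAS-β-lactamase reporter. IC50 came from log concentration-inhibition curves. Triplicates, three independent experiments.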
# [8] = target: Cholinesterase (Mus musculus, UniProt Q03311); assay: Inhibition of mouse plasma BuChE using S-butyrylacetylthiocholine iodide as substrate measured after 30 mins by Ellman's method relative to control
# [9] = target: T2, Acetylcholinesterase (Mus musculus, UniProt P21836); assay: Inhibition of mouse brain AChE using acetylthiocholine iodide as substrate measured after 30 mins by Ellman's method
# T2 sequence (P21836 whole entry): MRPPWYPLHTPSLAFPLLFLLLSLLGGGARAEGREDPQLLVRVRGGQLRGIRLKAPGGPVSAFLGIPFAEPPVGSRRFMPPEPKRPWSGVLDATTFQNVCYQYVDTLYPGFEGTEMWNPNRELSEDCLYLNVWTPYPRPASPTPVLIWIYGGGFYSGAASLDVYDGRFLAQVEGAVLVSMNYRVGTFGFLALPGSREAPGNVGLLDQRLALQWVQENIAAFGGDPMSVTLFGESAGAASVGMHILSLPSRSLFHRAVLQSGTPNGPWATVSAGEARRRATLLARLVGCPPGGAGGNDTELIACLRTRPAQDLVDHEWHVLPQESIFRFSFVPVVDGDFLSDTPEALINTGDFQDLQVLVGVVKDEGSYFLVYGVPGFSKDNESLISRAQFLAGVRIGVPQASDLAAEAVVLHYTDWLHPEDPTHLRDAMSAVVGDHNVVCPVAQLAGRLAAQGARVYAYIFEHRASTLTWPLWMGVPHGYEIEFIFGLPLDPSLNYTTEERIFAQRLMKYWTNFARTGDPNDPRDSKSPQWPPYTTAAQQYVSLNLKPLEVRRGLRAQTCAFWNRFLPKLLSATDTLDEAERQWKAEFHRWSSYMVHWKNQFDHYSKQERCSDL
# [10] = target: T3, Acetylcholinesterase (Mus musculus) (UniProt P21836); details: at 10 µM
# T3 sequence (whole entry): T2 sequence (P21836 whole entry)
# T1 sequence (Q9Y5N1 whole entry): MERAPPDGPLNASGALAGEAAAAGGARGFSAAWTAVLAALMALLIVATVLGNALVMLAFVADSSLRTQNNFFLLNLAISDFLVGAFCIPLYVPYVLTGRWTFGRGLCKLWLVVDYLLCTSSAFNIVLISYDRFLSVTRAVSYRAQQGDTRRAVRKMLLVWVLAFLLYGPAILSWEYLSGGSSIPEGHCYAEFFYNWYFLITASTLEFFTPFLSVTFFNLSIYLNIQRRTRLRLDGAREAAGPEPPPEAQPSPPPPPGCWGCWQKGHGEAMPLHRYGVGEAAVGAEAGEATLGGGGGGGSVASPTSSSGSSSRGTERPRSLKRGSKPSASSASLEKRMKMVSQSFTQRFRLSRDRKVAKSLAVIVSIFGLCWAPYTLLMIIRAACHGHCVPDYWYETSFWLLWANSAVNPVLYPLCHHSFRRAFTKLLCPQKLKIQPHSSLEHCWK
# Cholinesterase, sequence (Q03311 whole entry): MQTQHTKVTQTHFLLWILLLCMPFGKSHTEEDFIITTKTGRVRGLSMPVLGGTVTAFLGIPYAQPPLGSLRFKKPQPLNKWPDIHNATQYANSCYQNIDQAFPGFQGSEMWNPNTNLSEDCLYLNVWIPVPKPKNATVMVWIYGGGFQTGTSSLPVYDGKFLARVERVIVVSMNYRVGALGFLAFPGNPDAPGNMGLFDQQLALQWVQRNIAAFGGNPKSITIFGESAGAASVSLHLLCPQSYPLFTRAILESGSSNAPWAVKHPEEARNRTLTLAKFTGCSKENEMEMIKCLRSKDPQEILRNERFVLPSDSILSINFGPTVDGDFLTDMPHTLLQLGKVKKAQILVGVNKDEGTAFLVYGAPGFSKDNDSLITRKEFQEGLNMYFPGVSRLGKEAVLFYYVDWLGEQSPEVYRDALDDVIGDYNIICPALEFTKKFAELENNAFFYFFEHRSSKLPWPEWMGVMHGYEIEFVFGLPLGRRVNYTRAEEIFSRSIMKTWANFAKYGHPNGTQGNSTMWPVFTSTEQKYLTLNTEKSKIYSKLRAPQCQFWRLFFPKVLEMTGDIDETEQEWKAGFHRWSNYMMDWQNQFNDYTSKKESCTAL
SMILES,Activity [1] [equiv/µM],inhibition [2] [%],IC50 ([7]; read-out: IC50) [µM],IC50 ([8]; read-out: IC50) [µM],IC50 ([9]; read-out: IC50) [µM],inhibition [10] [%],other results
Cc1c(C)c2c(c(C)c1O)CCC(C)(C(=O)O)O2 (stereo not given),1,,,,,,
S=C(NC1CCCCC1)N1CCC(c2cnc[nH]2)CC1 [THIOPERAMIDE],,71.1,,,,,CC50 at 72 h ([3]; SH-SY5Y cells): 85.8 µM
COc1cc2c(cc1OC)C(=O)C(CC1CCN(Cc3ccccc3)CC1)C2 (stereo not given) [DONEPEZIL],,,,,,,Activity [4]: inactive; Activity [5]: inactive; Activity [6]: inactive; CC50 at 72 h ([3]; sh-sy5y): 25.1 µM
COc1ccc(-c2coc3cc(OCCNc4c5c(nc6ccccc46)CCCC5)ccc3c2=O)cc1,0.01,60.5,> 10,0.38,0.96,85.8,
O=c1c(-c2ccc(OCCN3CCCCC3)cc2)coc2cc(OCCCCN3CCCCC3)ccc12,0.11,72.4,0.41,2.49,0.2,85.1,
CCN(C)C(=O)Oc1cccc([C@H](C)N(C)C)c1 [RIVASTIGMINE],,,,,,,CC50 at 72 h ([3]; SH-SY5Y cells): 67.8 µM
O=c1c(-c2ccc(OCCN3CCCCC3)cc2)coc2cc(OCCN3CCCCC3)ccc12,0.14,71.5,1.94,2.92,0.35,82.8,
O=c1c(-c2ccc(OCCN3CCCCC3)cc2)coc2cc(OCCN3CCCC3)ccc12,0.14,,2.07,4.55,0.71,,
O=c1c(-c2ccc(O)cc2)coc2cc(OCCCCN3CCCCC3)ccc12,0.88,6.88,> 50,24.8,26.8,63.4,
CCN(C)CCCCOc1ccc2c(=O)c(-c3ccc(OC)cc3)coc2c1,0.11,,0.43,,9.47,,
COc1ccc(-c2coc3cc(OCCN4C(=O)c5ccccc5C4=O)ccc3c2=O)cc1,0.01,,,,> 50,11.2,IC50 ([7]; u2os): Not Active; IC50 [8]: Not Active
COc1ccc(-c2coc3cc(OCCOCCN4CCCCC4)ccc3c2=O)cc1,0.01,30.3,> 50,> 50,> 50,35,
CCN(C)CCCOc1ccc2c(=O)c(-c3ccc(OC)cc3)coc2c1,0.12,,0.52,,22.6,,
COc1ccc(-c2coc3cc(OCCNC(=O)OC(C)(C)C)ccc3c2=O)cc1,0.05,,,,,-0.17,IC50 ([7]; u2os): Not Active; IC50 [8]: Not Active; IC50 [9]: Not Active
COc1ccc(-c2coc3cc(OCCN)ccc3c2=O)cc1.Cl,0.08,-6.69,,,> 50,16.9,IC50 ([7]; u2os): Not Active; IC50 [8]: Not Active
COc1ccc(-c2coc3cc(OCCNC4CCCC4)ccc3c2=O)cc1,0.01,47.1,> 50,5.98,4.5,78.5,
COc1ccc(-c2coc3cc(OCCNC4CCCCC4)ccc3c2=O)cc1,0.01,41,> 50,21.6,5,73.7,
COc1ccc(-c2coc3cc(OCCCCN4CCCCC4)ccc3c2=O)cc1,0.07,,0.73,8.83,3.98,,
